Data as given in ChEMBL document CHEMBL3351588, “Design, synthesis and biological evaluation of N-alkyl or aryl substituted isoindigo derivatives as potential dual cyclin-dependent kinase 2 (CDK2)/glycogen synthase kinase 3β (GSK-3β) phosphorylation inhibitors” (Eur J Med Chem, 2014).
Calls of active or inactive are those of the source. The calls are words filed in the database; no cut-off is given here.

What was measured:
K562 [1] = assay: Induction of cell cycle arrest in human K562 cells assessed as accumulation at S phase at 5 uM after 24 hrs by propidium iodide staining based flow cytometry (reference value: 44.90%); type: functional
K562 [2] = assay: Induction of cell cycle arrest in human K562 cells assessed as accumulation at G0/G1 phase at 30 uM after 24 hrs by propidium iodide staining based flow cytometry (reference value: 36.14%); type: functional
K562 [3] = assay: Induction of cell cycle arrest in human K562 cells assessed as accumulation at S phase at 30 uM after 24 hrs by propidium iodide staining based flow cytometry (reference value: 44.90%); type: functional
K562 [4] = assay: Induction of apoptosis in human K562 cells after 48 hrs by Annexin V-FITC/propidium iodide staining based flow cytometry; type: functional, cell-based
Outline: (§1)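 K562 cells exposed for 24 h or 48 h to 0, 5.0, 10.0, 15.0, 20.0 or 30.0 µM; vehicle DMSO 0.5% v/v. Cells stained with FITC-Annexin V, then counterstained with PI, and analysed by FACScan flow cytometry. Quadrants: Annexin V−/PI− viable; Annexin V+/PI− early apoptotic; Annexin V+/PI+ late apoptotic/necrotic.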

K562 [5] = assay: Induction of apoptosis in human K562 cells assessed as viable cells level at 5 uM after 24 hrs by Annexin V-FITC/propidium iodide staining based flow cytometry (reference value: 97.64%); type: functional; outline: as §1
K562 [6] = assay: Induction of apoptosis in human K562 cells assessed as viable cells level at 15 uM after 24 hrs by Annexin V-FITC/propidium iodide staining based flow cytometry (reference value: 97.64%); type: functional; outline: as §1
K562 [7] = assay: Induction of apoptosis in human K562 cells assessed as early apoptotic cells level at 15 uM after 24 hrs by Annexin V-FITC/propidium iodide staining based flow cytometry (reference value: […]); type: functional
K562 [8] = assay: Induction of apoptosis in human K562 cells assessed as late apoptotic cells level at 15 uM after 24 hrs by Annexin V-FITC/propidium iodide staining based flow cytometry (reference value: 0.79%); type: functional; outline: as §1
K562 [9] = assay: Induction of apoptosis in human K562 cells assessed as necrotic cells level at 15 uM after 24 hrs by Annexin V-FITC/propidium iodide staining based flow cytometry (reference value: 0.0%); type: functional; outline: as §1
K562 [10] = assay: Induction of apoptosis in human K562 cells assessed as early apoptotic cells level at 20 uM after 24 hrs by Annexin V-FITC/propidium iodide staining based flow cytometry (reference value: […]); type: functional
K562 [11] = assay: Induction of apoptosis in human K562 cells assessed as early apoptotic cells level at 30 uM after 24 hrs by Annexin V-FITC/propidium iodide staining based flow cytometry (reference value: […]); type: functional
K562 [12] = assay: Induction of apoptosis in human K562 cells assessed as late apoptotic cells level at 30 uM after 24 hrs by Annexin V-FITC/propidium iodide staining based flow cytometry (reference value: 0.79%); type: functional; outline: as §1
K562 [13] = assay: Induction of apoptosis in human K562 cells assessed as necrotic cells level at 30 uM after 24 hrs by Annexin V-FITC/propidium iodide staining based flow cytometry (reference value: 0.0%); type: functional; outline: as §1
K562 [14] = assay: Induction of apoptosis in human K562 cells assessed as early apoptotic cells level at 5 uM after 48 hrs by Annexin V-FITC/propidium iodide staining based flow cytometry (reference value: 0.24%); type: functional; outline: as §1
K562 [15] = assay: Induction of apoptosis in human K562 cells assessed as necrotic cells level at 5 uM after 48 hrs by Annexin V-FITC/propidium iodide staining based flow cytometry (reference value: 0.01%); type: functional; outline: as §1
K562 [16] = assay: Induction of apoptosis in human K562 cells assessed as necrotic cells level at 10 uM after 48 hrs by Annexin V-FITC/propidium iodide staining based flow cytometry (reference value: 0.01%); type: functional; outline: as §1
K562 [17] = assay: Induction of apoptosis in human K562 cells assessed as necrotic cells level at 15 uM after 48 hrs by Annexin V-FITC/propidium iodide staining based flow cytometry (reference value: 0.01%); type: functional; outline: as §1
K562 [18] = assay: Induction of apoptosis in human K562 cells assessed as viable cells level at 20 uM after 48 hrs by Annexin V-FITC/propidium iodide staining based flow cytometry (reference value: 99.21%); type: functional; outline: as §1
K562 [19] = assay: Induction of apoptosis in human K562 cells assessed as necrotic cells level at 30 uM after 48 hrs by Annexin V-FITC/propidium iodide staining based flow cytometry (reference value: 0.01%); type: functional; outline: as §1
K562 [20] = assay: Reduction in beta-catenin protein expression in human K562 cells at 5 to 30 uM after 24 hrs by Western blotting method; type: functional, cell-based
K562 [21] = assay: Reduction in c-myc protein expression in human K562 cells at 5 to 30 uM after 24 hrs by Western blotting method; type: functional, cell-based
K562 [22] = assay: Increase in GSK3beta protein expression in human K562 cells at 5 to 30 uM after 24 hrs by Western blotting method; type: functional, cell-based
Outline: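 K562 cells treated for 24 h; negative control DMSO 0.5% v/v, meisoindigo positive control. Lysates separated on 10% SDS-PAGE and transferred to nitrocellulose. Blocked with 5% milk in PBS-0.1% Tween-20, then probed for GSK-3β and p-GSK-3β (Ser9) for 2 h at room temperature, with β-actin as loading control. Detected with IRDye secondaries by infrared imaging and quantified by band gray value; p<0.05 versus DMSO.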

HeLa = assay: Cytotoxicity against human HeLa cells after 48 hrs by SRB assay; type: functional, cell-based
Outline: (§2)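 Cells seeded at 5 × 10³ per well and allowed to attach for 12 h, then exposed to a range of drug concentrations in their own medium for 48 h. Fixed with ice-cold TCA for 1 h at 4 °C, washed, then stained with 0.4% SRB for 30 min at room temperature. IC50 is the mean of three independent experiments.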

[23] = Cytotoxicity against human VEC cells after 48 hrs by SRB assay; type: cell-based; outline: as §2
K562 [24] = assay: Induction of cell morphological changes in human K562 cells assessed as chromatin condensation at 5 to 30 uM after 24 hrs by Hoechst 33342/propidium iodide staining based inverted fluorescence microscopy; type: functional
Outline: (§3)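 Cells treated for 24 h with 5.0–30.0 μM or with 0.5% DMSO, then collected and washed with PBS. Stained with Hoechst 33342 (5.0 μg/mL, 10 min, 37 °C), then with PI (10.0 μg/mL, 10 min, room temperature, dark). Nuclei scored by fluorescence microscopy as condensed/bright, fragmented, or PI-positive.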

K562 [25] = assay: Induction of cell morphological changes in human K562 cells assessed as nuclear fragmentation at 5 to 30 uM after 24 hrs by Hoechst 33342/propidium iodide staining based inverted fluorescence microscopy; type: functional; outline: as §3
K562 [26] = assay: Induction of cell cycle arrest in human K562 cells assessed as reduction in accumulation at G0/G1 phase after 24 hrs by propidium iodide staining based flow cytometry; type: functional
K562 [27] = assay: Induction of cell cycle arrest in human K562 cells assessed as accumulation at G2/M phase at 10 uM after 24 hrs by propidium iodide staining based flow cytometry (reference value: 18.96%); type: functional
K562 [28] = assay: Induction of cell cycle arrest in human K562 cells assessed as accumulation at G0/G1 phase at 5 uM after 24 hrs by propidium iodide staining based flow cytometry (reference value: 36.14%); type: functional
K562 [29] = assay: Induction of cell cycle arrest in human K562 cells assessed as accumulation at G2/M phase at 5 uM after 24 hrs by propidium iodide staining based flow cytometry (reference value: 18.96%); type: functional

With `COc1ccc(N2C(=O)/C(=C3/C(=O)Nc4ccccc43)c3ccccc32)cc1` as the compound, how does the Activity (K562 [1]) read?
The Activity was 46.03%.

And the Activity (K562 [2])?
The Activity was 25.43%.

And the Activity (K562 [3])?
Its Activity is 62.77%.

What about the Activity (K562 [4]) of the same compound?
Its Activity is “Dose-dependent effect”.

What about the Activity (K562 [5]) of the same compound?
Its Activity is 96.21%.

What about the Activity (K562 [6]) of the same compound?
Its Activity is 90.17%.

And the Activity (K562 [7])?
The Activity was 5.34%.

And the Activity (K562 [8])?
The Activity was 4.48%.

And the Activity (K562 [9])?
The Activity was 0.01%.

What about the Activity (K562 [10]) of the same compound?
The Activity was 14.44%.

And the Activity (K562 [11])?
The Activity was 23%.

What about the Activity (K562 [12]) of the same compound?
The Activity was 20.02%.

And the Activity (K562 [13])?
Its Activity is 0%.

And the Activity (K562 [14])?
Its Activity is 1.46%.

And the Activity (K562 [15])?
The Activity was 0%.

What about the Activity (K562 [16]) of the same compound?
Its Activity is 0.02%.

What about the Activity (K562 [17]) of the same compound?
The Activity was 0.02%.

And the Activity (K562 [18])?
The Activity was 82.42%.

And the Activity (K562 [19])?
The Activity was 1.3%.

And the inhibition (K562 [20])?
The inhibition was “Dose-dependent effect”.

And the inhibition (K562 [21])?
The inhibition was “Dose-dependent effect”.

And the Activity (K562 [22])?
Its Activity is “Dose-dependent effect”.

What about the IC50 (HeLa) of the same compound?
Its IC50 is 166 µM.

What about the IC50 [23] of the same compound?
Its IC50 is > 200 µM.

What about the Activity (K562 [24]) of the same compound?
The Activity was “Active”.

And the Activity (K562 [25])?
Its Activity is “Active”.

What about the Activity (K562 [26]) of the same compound?
Its Activity is “Dose-dependent effect”.

And the Activity (K562 [27])?
The Activity was 14.31%.

What about the Activity (K562 [28]) of the same compound?
The Activity was 37.16%.

What about the Activity (K562 [29]) of the same compound?
The Activity was 16.81%.
